Test results as given in ChEMBL document CHEMBL2375351, “Degradation of MAC13243 and studies of the interaction of resulting thiourea compounds with the lipoprotein targeting chaperone LolA” (Bioorg Med Chem Lett, 2013).
Converted amounts (≈) assume the structure as drawn. The source made the active and inactive calls. No cut-off for these calls is given here.

What was measured:
Escherichia coli [1] = assay: Antibacterial activity against Escherichia coli MG1655 overexpressing lolA assessed as growth inhibition after 16 hrs; assay type: functional; details: MG1655, 16 h
Pseudomonas aeruginosa = assay: Antibacterial activity against Pseudomonas aeruginosa PAO1 assessed as growth inhibition after 16 hrs; assay type: functional; details: PAO1, 16 h
Outline: (§1)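 Broth microdilution in liquid LB with B. subtilis 168 or P. aeruginosa PAO1. Overnight cultures were diluted 1:100, grown to OD600 0.4, then diluted 1:100,000 into serially diluted compound (1–256 µg/mL). Plates were incubated 16 h at 37 °C, static, except B. subtilis, which was shaken at 250 rpm. MIC is the lowest concentration giving OD600 below 0.05.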

Bacillus subtilis = assay: Antibacterial activity against Bacillus subtilis 168 assessed as growth inhibition after 16 hrs; assay type: functional; details: subsp. subtilis str. 168, 16 h; outline: as §1
[2] = Binding affinity to recombinant Escherichia coli LolA by STDD NMR spectra analysis
Escherichia coli [3] = assay: Potency index, ratio of MIC for Escherichia coli EB2120 conditional lolA strain with lolA deletion and complementing copy placed at araBAD locus in presence of 0.2% arabinose to MIC in presence of 0.00002% of arabinose; assay type: functional
Escherichia coli [4] = assay: Potency index, ratio of MAC13243 MIC to compound MIC for Escherichia coli MG1655 overexpressing lolA; assay type: functional
Escherichia coli [5] = assay: Potency index, ratio of MIC for Escherichia coli AG1 overexpressing lolA to MIC for lolA-deficient Escherichia coli AG1; assay type: functional
Escherichia coli [6] = assay: Binding affinity to LolA in Escherichia coli EB68 assessed as change in cell shape from rod to sphere at 10 ug/mL measured every 1 hr for 4 hrs by phase contrast microscopic analysis
Outline: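 E. coli EB68 (MG1655) was subcultured 1:100 into LB and grown to OD600 ~0.5, then washed once in fresh medium. Cells were resuspended in LB with compound at 10 µg/mL, placed on poly-lysine-treated slides and examined by phase contrast light microscopy at 1 h intervals for rod-to-sphere shape change.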

Escherichia coli [7] = assay: Antibacterial activity against Escherichia coli EB2120 conditional lolA strain with lolA deletion and complementing copy placed at araBAD locus at 1 to 256 ug/mL after 18 hrs in presence of 0.00002 to 0.2% of arabinose; assay type: functional, organism-based
Outline: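 Conditional lolA strain EB2120 (chromosomal lolA deleted, complementing copy at araBAD under arabinose control), grown to OD600 ~0.4–0.5. […] Fold sensitization is the MIC under LolA depletion relative to the fully complemented 0.2% arabinose condition.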

[8] = Half life of the compound in citrate buffer at pH 11 at 250 uM measured up to 48 hrs by reverse phase HPLC analysis; assay type: physicochemical
Outline: (§2)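 Compound at 250 µM final was incubated in DMSO, H2O, 50 mM acetate buffer (pH 4) or 50 mM citrate buffer (pH 11). Samples were analysed over time by reverse phase C18 HPLC using a 10 min gradient of 0.1% TFA water to acetonitrile, with detection at 270 nm. Parent peak areas were plotted against time and fit to exponential decay.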

[9] = Binding affinity to Escherichia coli LolA
[10] = Half life of the compound in DMSO at 250 uM measured up to 48 hrs by reverse phase HPLC analysis; assay type: physicochemical; outline: as §2
[11] = Half life of the compound in water at 250 uM measured up to 48 hrs by reverse phase HPLC analysis; assay type: physicochemical; outline: as §2
[12] = Half life of the compound in acetate buffer at pH 4 at 250 uM measured up to 48 hrs by reverse phase HPLC analysis; assay type: physicochemical; outline: as §2

Row | SMILES | MIC (Escherichia coli [1]) [µg/mL] | MIC (Pseudomonas aeruginosa) [µg/mL] | MIC (Bacillus subtilis) [µg/mL] | further results
1 | COc1ccc(CCN)cc1OC | > 256 | – | – | –
2 | N=C(N)SCc1ccc(F)cc1 | 16 (≈ 86.8 µM) | 16 (≈ 86.8 µM) | > 256 | –
3 | N=C(N)SCc1ccc(Cl)cc1 | 2 (≈ 9.97 µM) | 16 (≈ 79.7 µM) | > 256 | Kd [2]: 150 µM; Ratio (Escherichia coli [3]): 32; Ratio (Escherichia coli [4]): 4; Ratio (Escherichia coli [5]): 16
4 | N=C(N)SCc1ccc(Cl)c(Cl)c1 | 2 (≈ 8.51 µM) | 16 (≈ 68 µM) | > 256 | Kd [2]: 200 µM; Activity (Escherichia coli [6]): Active; Ratio (Escherichia coli [3]): 32; Ratio (Escherichia coli [5]): 16
5 | C/N=C(\NC)SCc1ccc(Cl)c(Cl)c1 | 256 (≈ 973 µM) | 256 (≈ 973 µM) | > 256 | –
6 | N=C(N)SCc1ccccc1 [BENZYL CARBAMIMIDOTHIOATE] | 64 (≈ 385 µM) | 32 (≈ 192 µM) | > 256 | –
7 | N=C(N)OCc1ccc(Cl)cc1 | 32 (≈ 173 µM) | 32 (≈ 173 µM) | > 256 | –
8 | CO[C@H]1/C=C/O[C@@]2(C)Oc3c(C)c(O)c4c(O)c(c(/C=N/N5CCN(C)CC5)c(O)c4c3C2=O)NC(=O)/C(C)=C\C=C\[C@H](C)[C@H](O)[C@@H](C)[C@@H](O)[C@@H](C)[C@H](OC(C)=O)[C@@H]1C | – | – | – | Activity (Escherichia coli [7]): inactive
9 | COc1ccc(CCN2CN=C(SCc3ccc(Cl)cc3)NC2)cc1OC | 8 (≈ 19.7 µM) | 32 (≈ 78.8 µM) | 256 (≈ 631 µM) | half-life at 250 µM [8]: 59 h; Kd [9]: 8 µM; half-life at 250 µM [10]: 257 h; half-life at 250 µM [11]: 13 h; Activity (Escherichia coli [6]): Active; Ratio (Escherichia coli [3]): 32; half-life at 250 µM [12]: 4 h; Ratio (Escherichia coli [5]): 16
10 | N=C(N)CSCc1ccc(Cl)cc1 | > 256 | 128 (≈ 596 µM) | > 256 | –
11 | CN[C@@H]1[C@H](O)[C@H](NC)[C@H]2O[C@@]3(O)C(=O)C[C@@H](C)O[C@H]3O[C@@H]2[C@H]1O | – | – | – | Activity (Escherichia coli [7]): inactive
12 | N=C(N)SCc1ccc([N+](=O)[O-])cc1 | 32 (≈ 151 µM) | 64 (≈ 303 µM) | > 256 | –
13 | CN(C)[C@@H]1C(O)=C(C(N)=O)C(=O)[C@@]2(O)C(O)=C3C(=O)c4c(O)cccc4[C@@](C)(O)[C@H]3C[C@@H]12 | – | – | – | Activity (Escherichia coli [7]): inactive
14 | C[C@@H]1O[C@@H]1P(=O)(O)O [FOSFOMYCIN] | – | – | – | Ratio (Escherichia coli [3]): 16
15 | COc1ccc(CSC(=N)N)cc1 | > 256 | 32 (≈ 163 µM) | > 256 | –
16 | CC1(C)S[C@@H]2[C@H](NC(=O)[C@H](N)c3ccccc3)C(=O)N2[C@H]1C(=O)O | – | – | – | Activity (Escherichia coli [7]): inactive
17 | COc1cc(Cc2cnc(N)nc2N)cc(OC)c1OC | – | – | – | Activity (Escherichia coli [7]): inactive
18 | N=C(N)NCc1ccc(Cl)cc1 | 256 (≈ 1390 µM) | 128 (≈ 697 µM) | > 256 | –
19 | N=C(N)SCc1cccc(Cl)c1 | 64 (≈ 319 µM) | > 256 | > 256 | –
20 | N=C(N)SCCc1ccc(Cl)cc1 | > 256 | 128 (≈ 596 µM) | > 256 | –
21 | N=C(N)SCCCc1ccc(Cl)cc1 | > 256 | 128 (≈ 560 µM) | > 256 | –
22 | N=C(N)SCc1ccc(Br)cc1 | 4 (≈ 16.3 µM) | 16 (≈ 65.3 µM) | > 256 | –
23 | CCn1cc(C(=O)O)c(=O)c2cc(F)c(N3CCNCC3)cc21 | – | – | – | Activity (Escherichia coli [7]): inactive
24 | N=C(N)SCc1ccccc1Cl | 16 (≈ 79.7 µM) | 64 (≈ 319 µM) | > 256 | –
25 | N=C(N)SCc1ccc(I)cc1 | 16 (≈ 54.8 µM) | 32 (≈ 110 µM) | > 256 | –
26 | N=C(N)CCc1ccc(Cl)cc1 | > 256 | 128 (≈ 701 µM) | > 256 | –
27 | Oc1cc(Cl)ccc1Oc1ccc(Cl)cc1Cl | – | – | – | Activity (Escherichia coli [7]): inactive
28 | N=C(N)Sc1ccc(Cl)cc1 | > 256 | 64 (≈ 343 µM) | 4 (≈ 21.4 µM) | –
29 | N=C(N)SCc1ccc(Cl)cc1Cl | 1 (≈ 4.25 µM) | 32 (≈ 136 µM) | > 256 | –
30 | N=C(N)c1ccc(Cl)cc1 | > 256 | 64 (≈ 414 µM) | 4 (≈ 25.9 µM) | –
